# Reference: ChEMBL document CHEMBL1212917, “Substituted E-3-(3-indolylmethylene)-1,3-dihydroindol-2-ones with antitumor activity. In depth study of the effect on growth of breast cancer cells” (2010)
# The source made the active and inactive calls. The rule behind the calls is not given here.
# Key:
# MCF7 [1] = assay: Antiproliferative activity against human MCF7 cells assessed as increase in tumor suppressor p21 expression at 5 uM after 20 hrs by Western blotting; format: functional; settings: in the assay text read “24 hrs” for “20 hrs”
# [2] = Growth inhibition of human Ovarian cancer cells after 48 hrs; format: functional; settings: Cancer cell lines; for CC50: read-out: LC50 (the source's name)
# MCF7 [3] = assay: Antiproliferative activity against human MCF7 cells assessed as increase in tumor suppressor p53 expression at 5 uM after 20 hrs by Western blotting; format: functional
# Procedure, shortened: (§1)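 MCF-7 cells in RPMI 1640 with 10% FBS and 2 mM L-glutamine at 37°C, 5% CO2, plated at 2×10^4 cells/cm2. Compound added 24 h later to 5 μM (DMSO vehicle in controls) for 20 h. Lysed in HEPES pH 7.5 buffer with DTT, EDTA, CHAPS, Triton X-100 and protease inhibitors, then freeze-thawed twice. SDS-PAGE at 80 μg protein/lane and immunoblotting for total and phospho ERK1/2 and Akt, p53 and p21, with β-actin. Densitometry used for quantitation.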
# [4] = Growth inhibition of human leukemia cells after 48 hrs; format: functional; settings: Leukemia cell; for CC50: read-out: LC50 (the source's name)
# MCF7 [5] = assay: Cell cycle arrest in human MCF7 cells assessed as accumulation at G2/M phase at 200 nM after 24 to 48 hrs; format: functional, cell-based
# Procedure, shortened: (§2)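 MCF-7 cells plated at 2×10^4 cells/cm2 and exposed to 200 nM compound for 24 and 48 h; DMSO-treated controls. Cells detached with trypsin/EDTA and washed in PBS. Stained 30 min at room temperature in the dark with 50 μg/mL propidium iodide, 10 μg/mL RNase, 0.01% NP-40 and 0.1% sodium citrate. DNA content read by flow cytometry. Means ± s.e.m. of three determinations.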
# [6] = Growth inhibition of human colon cancer cells after 48 hrs; format: functional; settings: Cancer cell lines; for CC50: read-out: LC50 (the source's name)
# [7] = Growth inhibition of human CNS cancer cells after 48 hrs; format: functional; settings: Cancer cell lines; for CC50: read-out: LC50 (the source's name)
# [8] = Growth inhibition of human renal cancer cells after 48 hrs; format: functional; settings: Cancer cell lines; for CC50: read-out: LC50 (the source's name)
# [9] = Growth inhibition of human prostate cancer cells after 48 hrs; format: functional; settings: Cancer cell lines; for CC50: read-out: LC50 (the source's name)
# [10] = biological target: RAC-alpha serine/threonine-protein kinase (Homo sapiens) (UniProt P31749); assay: Inhibition of AKT phosphorylation in human MCF7 cells assessed as p-AKT level at 5 uM after 20 hrs by Western blotting; format: cell-based; procedure, shortened: as §1
# NSCLC = assay: Growth inhibition of human NSCLC cells after 48 hrs; format: functional
# MCF7 [11] = assay: Growth inhibition of human MCF7 cells at 200 nM after 48 hrs by trypan blue exclusion cell counting
# [12] = Growth inhibition of human melanoma cells after 48 hrs; format: functional; settings: Melanoma cell; for CC50: read-out: LC50 (the source's name)
# [13] = Growth inhibition of human breast cancer cells after 48 hrs; format: functional; settings: Cancer cell lines; for CC50: read-out: LC50 (the source's name)
# MCF7 [14] = assay: Cell cycle arrest in human MCF7 cells assessed as accumulation at subG1 phase at 200 nM after 24 to 48 hrs; format: functional, cell-based; procedure, shortened: as §2
# MCF7 [15] = assay: Induction of apoptosis in human MCF7 cells assessed as Bax accumulation by immunofluorescence microscopy; format: functional, cell-based
# Procedure, shortened: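 MCF-7 cells seeded on glass coverslips at 1×10^4 cells/cm2 and treated with 5 μM for 24 h. Fixed in 3% paraformaldehyde, washed in glycine and permeabilized in ice-cold 70% ethanol. Stained with mouse anti-Bax for 1 h at room temperature, then FITC anti-mouse IgG, with propidium iodide as nuclear counterstain. Imaged by confocal microscopy with excitation at 488 and 568 nm. Three experiments.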
# Chain of RAC-alpha serine/threonine-protein kinase (Homo sapiens) (P31749 whole entry): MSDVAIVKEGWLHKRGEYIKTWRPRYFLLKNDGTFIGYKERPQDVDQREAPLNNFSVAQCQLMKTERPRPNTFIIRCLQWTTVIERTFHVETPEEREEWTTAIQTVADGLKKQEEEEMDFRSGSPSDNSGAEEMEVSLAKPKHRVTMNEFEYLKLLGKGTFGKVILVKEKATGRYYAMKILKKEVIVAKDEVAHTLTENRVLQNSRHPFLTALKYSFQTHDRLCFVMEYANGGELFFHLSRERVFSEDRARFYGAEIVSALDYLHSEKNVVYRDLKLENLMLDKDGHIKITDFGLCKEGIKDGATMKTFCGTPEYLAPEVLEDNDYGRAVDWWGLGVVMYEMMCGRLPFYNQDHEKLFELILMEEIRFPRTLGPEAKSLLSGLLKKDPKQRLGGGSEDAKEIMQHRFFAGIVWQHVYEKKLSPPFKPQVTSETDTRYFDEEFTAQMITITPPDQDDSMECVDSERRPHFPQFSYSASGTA
Compound,GI50 [2],CC50 [2],Activity (MCF7 [3]),GI50 [4],CC50 [4],GI50 [6],CC50 [6],GI50 [7],CC50 [7],GI50 [8],CC50 [8],GI50 [9],TGI [9],CC50 [9],GI50 (NSCLC),LC50 (NSCLC),GI50 [12],CC50 [12],GI50 [13],CC50 [13],other results
COc1cc2c(/C=C3/C(=O)Nc4cc(Cl)ccc43)c(Cl)n(C)c2cc1C,0.03 µM,52.5 µM,Active,0.02 µM,39.8 µM,0.02 µM,25.1 µM,0.02 µM,23.4 µM,0.04 µM,70.8 µM,0.02 µM,3.02 µM,21.4 µM,0.07 µM,93.3 µM,0.02 µM,50.1 µM,0.05 µM,72.4 µM,Activity (MCF7 [1]): 90%; fold change (FC) (MCF7 [3]; in the assay text read “after 24 hrs” for “after 20 hrs”): 3; Activity (MCF7 [5]): Active; Activity [10]: Active; Activity (MCF7 [11]): Active; Activity (MCF7 [14]): Active; Activity (MCF7 [15]): Active
COc1cc2c(cc1C)N(C)C(=O)/C2=C/c1c(Cl)[nH]c2ccccc12,0.6 µM,61.7 µM,Active,0.26 µM,69.2 µM,0.37 µM,46.8 µM,0.32 µM,47.9 µM,0.62 µM,56.2 µM,0.32 µM,–,69.2 µM,0.58 µM,57.5 µM,0.71 µM,51.3 µM,0.3 µM,57.5 µM,–
Cc1cc2c(cc1O)/C(=C\c1c(Cl)[nH]c3c1ccc1ccccc13)C(=O)N2,9.12 µM,87.1 µM,–,3.31 µM,–,6.61 µM,61.7 µM,8.71 µM,67.6 µM,8.71 µM,75.9 µM,–,26.3 µM,74.1 µM,7.94 µM,–,6.46 µM,57.5 µM,3.72 µM,69.2 µM,TGI [2]: 46.8 µM; TGI [4]: 38 µM; TGI [6]: 20.9 µM; TGI [7]: 24.6 µM; TGI [8]: 33.1 µM; TGI (NSCLC): 30.2 µM; TGI [12]: 20.9 µM; TGI [13]: 19.1 µM
O=C1Nc2cccc(Cl)c2/C1=C\c1c(Cl)[nH]c2c1ccc1ccccc12,2.51 µM,57.5 µM,–,5.5 µM,75.9 µM,4.9 µM,47.9 µM,3.63 µM,53.7 µM,8.91 µM,56.2 µM,10.2 µM,31.6 µM,63.1 µM,9.55 µM,72.4 µM,4.57 µM,46.8 µM,5.01 µM,67.6 µM,TGI [2]: 13.2 µM; TGI [4]: 25.7 µM; TGI [6]: 17.4 µM; TGI [7]: 17.8 µM; TGI [8]: 23.4 µM; TGI (NSCLC): 28.2 µM; TGI [12]: 19.1 µM; TGI [13]: 19.9 µM
